Measured values gathered from unrelated publications.
Each line is one published result; the experiments were not run side by side.
FLT3: Receptor-type tyrosine-protein kinase FLT3 (FLT3, Homo sapiens, UniProt P36888)
F2 trypsin-like site: Prothrombin, trypsin-like site (F2, Bos taurus, UniProt P00735)
Tmem97: Sigma intracellular receptor 2 (Tmem97, Rattus norvegicus, UniProt Q5U3Y7)
HTR2C: 5-hydroxytryptamine receptor 2C (HTR2C, Homo sapiens, UniProt P28335)
MTNR1A: Melatonin receptor type 1A (MTNR1A, Homo sapiens, UniProt P48039)
CYP51: Sterol 14-alpha demethylase (CYP51, Trypanosoma cruzi, UniProt Q7Z1V1)
AURKA: Aurora kinase A (AURKA, Homo sapiens, UniProt O14965)

SMILES | target | test | setting | endpoint | value
c1cc(Nc2nccc(NC3CCCCC3)n2)cc(-c2cc[nH]n2)c1 | FLT3 | enzyme activity, inhibitor |  | IC50 | 96 nM
CC(C)(C)[C@H](NC(=O)[C@H](CCCNC(=N)N)NC(=O)Cc1ccc(CN)cc1)C(=O)N[C@@H](CCONC(=N)N)C(=O)NCc1ccc(C(=N)N)cc1 | F2 trypsin-like site | enzyme activity, inhibitor | pH 8 | Ki | 13000 nM
O=C(NCCN1CCCCC1)c1ccc(OCCF)c(Br)c1 | Tmem97 | ligand displacement, radioligand | cell membranes | Ki | 42.8 nM
CC(C)c1nc2cc(OCCCCN3CCN(c4cccc5c4OCCO5)CC3)ccc2s1 | HTR2C | cell-free assay, radioligand |  | Ki | 92 nM
Fc1ccc(CNc2cccc(-c3nnc[nH]3)c2)c(F)c1 | MTNR1A | cAMP, agonist, luciferase |  | EC50 | 245 nM
COc1cc2c(cc1OC)CN(CCCCn1ccc3c(OC)cccc31)C2 | Tmem97 | ligand displacement, radioligand | cell membranes | Ki | 6.3 nM
c1ccc(N2CCCC(Nc3nccc(NC4CCCCC4)n3)C2)cc1 (stereo not drawn) | FLT3 | enzyme activity, inhibitor |  | IC50 | 3260 nM
Cc1ccc(C(=O)Nc2ccc(Oc3cc4cnn(C)c4cc3-c3cn[nH]c3)c(F)c2)c(=O)n1-c1ccc(F)cc1 | FLT3 | enzyme activity, inhibitor, radiometric |  | IC50 | 31 nM
CCC(=O)NC1Cc2ccccc2C(c2ccccc2)C1 (stereo not drawn) | MTNR1A | β-arrestin recruitment, agonist |  | EC50 | 759 nM
COc1ccc2c(c1)N(Cc1cccc3[nH]ccc13)CCO2 | MTNR1A | cAMP, agonist, luciferase |  | EC50 | 20.8 nM
COC(=O)c1cccc(-c2cccc(Nc3nccc(NC4CCCCC4)n3)c2)c1 | FLT3 | enzyme activity, inhibitor |  | IC50 | 13300 nM
COc1ccc2c(c1)C(CNC(N)=O)Cc1ccccc1C2 (stereo not drawn) | MTNR1A | GTPγS binding, agonist, radiometric | cell membranes | EC50 | 28.2 nM
Cc1cc2nc3c(=O)[nH]c(=O)nc-3n(C[C@H](O)[C@H](O)[C@H](O)COP(=O)(O)OP(=O)(O)OC[C@H]3O[C@@H](n4cnc5c(N)ncnc54)[C@H](O)[C@@H]3O)c2cc1C | DNA topoisomerase 2-alpha (TOP2A, Homo sapiens, UniProt P11388) | binding | lysate | Kd | 141 nM
O=C(O[C@@H](Cn1ccnc1)c1ccccc1)c1ccc(-c2ccccc2)cc1 | CYP51 | binding |  | Kd | 87 nM
COc1cccc2c1CCN(C(=O)c1c[nH]nc1-c1ccc(Cl)s1)C2 | MTNR1A | cAMP, agonist, luciferase |  | EC50 | 76.3 nM
OC[C@@]12C[C@@H]1[C@@H](n1cnc3c(N[C@H](C4CCC4)C4CC4)nc(I)nc31)[C@H](O)[C@@H]2O | HTR2C | calcium signal, antagonist |  | Kb | 288 nM
COc1cc2c(CCNC(C)=O)c(I)[nH]c2cc1[N+](=O)[O-] | MTNR1A | GTPγS binding, agonist, radiometric | cell membranes | EC50 | 20.9 nM
Cc1cnc(-c2ccc(-c3ccc(NC(=O)Nc4c(F)cc(F)cc4F)cc3F)c3c2C(=O)NC3)[nH]1 | AURKA | binding, competition with immobilised ligand |  | Kd | 2.9 nM
COc1ccc2ncn(CCNC(C)=O)c2c1 | MTNR1A | GTPγS binding, agonist, radiometric | cell membranes | EC50 | 2190 nM
CC(C)Nc1ccnc(Nc2cccc(C(C)(C)C)c2)n1 | FLT3 | enzyme activity, inhibitor |  | IC50 | 17200 nM
COc1ccc2[nH]cc(CCNC(C)=O)c2c1I | MTNR1A | β-arrestin recruitment, agonist |  | EC50 | 52.5 nM

SMILES | target | test | setting | endpoint | value
CC(C)(C)[C@H](NC(=O)[C@H](CCCNC(=N)N)NC(=O)Cc1ccc(CNC(=N)N)cc1)C(=O)N[C@@H](CCCNC(=N)N)C(=O)NCc1ccc(C(=N)N)cc1 | F2 trypsin-like site | enzyme activity, inhibitor | pH 8 | Ki | 20000 nM
CCOc1ccc(CNc2cccnc2)cc1 | MTNR1A | cAMP, agonist, luciferase |  | EC50 | 63.5 nM
NC(=S)N/N=C1\C(=O)Nc2ccccc21 | Tmem97 | ligand displacement, radioligand | cell membranes | Ki | > 10000 nM
COc1ccc(CNc2cccnc2)cc1Br | MTNR1A | cAMP, agonist, luciferase |  | EC50 | 49 nM
CC(C)c1ccc(NC(=O)O[C@@H](Cn2ccnc2)c2ccc(F)cc2)cc1 | CYP51 | binding |  | Kd | 83 nM
O=C(NCCc1cccc2ccccc12)C1CCC1 | MTNR1A | β-arrestin recruitment, agonist |  | EC50 | 288 nM
O=C(Nc1ccc(Sc2ccc([N+](=O)[O-])cc2)cc1)O[C@@H](Cn1ccnc1)c1ccc(Cl)cc1 | CYP51 | binding |  | Kd | 715 nM
COc1cccc2c1CCN(C(=O)c1cncn1C)C2 | MTNR1A | cAMP, agonist, luciferase |  | EC50 | 22.7 nM
CC(C)Nc1ccnc(Nc2ccc(C(N)=O)cc2)n1 | FLT3 | enzyme activity, inhibitor |  | IC50 | 213 nM
O=C(NCCCn1ccnc1)O[C@H](Cn1ccnc1)c1ccc(F)cc1 | CYP51 | binding |  | Kd | 600 nM
O=C(NCCN1CCCCC1)c1cc(Br)ccc1O | Tmem97 | ligand displacement, radioligand | cell membranes | Ki | > 10000 nM
COC(=O)[C@H](C)Nc1ccnc(Nc2cccc(-c3cccnc3)c2)n1 | FLT3 | enzyme activity, inhibitor |  | IC50 | > 22000 nM
Cc1cc(Nc2cc3ncccc3c(N[C@@H]3C[C@H]4CC[C@@H](C3)N4CCC#N)n2)n[nH]1 | AURKA | binding, competition with immobilised ligand |  | Kd | 66 nM
COc1ccc(-c2nsc(NC(=O)[C@@H]3C[C@H]3C)c2C)cc1 | Metabotropic glutamate receptor 1 (Grm1, Rattus norvegicus, UniProt P23385) | ligand displacement, radioligand |  | Ki | 0.6 nM
COc1cc2c(CCNC(C)=O)c[nH]c2cc1I | MTNR1A | cAMP, agonist, TR-FRET |  | EC50 | 6.61 nM
CCOC(=O)c1nc(N(C)CCc2cnccn2)ccc1Br | MTNR1A | cAMP, agonist, luciferase |  | EC50 | 29.4 nM
c1ccc(-c2ccc(Nc3nccc(NC4CCCCC4)n3)cc2)nc1 | FLT3 | enzyme activity, inhibitor |  | IC50 | 1880 nM
COc1ccc2c(ccn2CCCCN2Cc3cc(OC)c(OC)cc3C2)c1 | Tmem97 | ligand displacement, radioligand | cell membranes | Ki | 8.91 nM
CC(C)Nc1ccnc(Nc2ccc(-c3ccccc3)cc2)n1 | FLT3 | enzyme activity, inhibitor |  | IC50 | 15000 nM
COC(=O)c1cc(Cn2ccc(C(C)=O)n2)c(C)s1 | MTNR1A | cAMP, agonist, luciferase |  | EC50 | 74.9 nM
CC(C)(C)[C@H](NC(=O)[C@H](CCONC(=N)N)NC(=O)Cc1ccc(CN)cc1)C(=O)N[C@@H](CCCCN)C(=O)NCc1ccc(C(=N)N)cc1 | F2 trypsin-like site | enzyme activity, inhibitor | pH 8 | Ki | 10000 nM
